ChEMBL document CHEMBL2385038, “Bioactive dibenzocyclooctadiene lignans from the stems of Schisandra neglecta” (J Nat Prod, 2013)

Tests used:
MCF7 = assay: Cytotoxicity against human MCF7 cells after 3 days by MTT assay; type: functional, cell-based; settings: MCF7, 72 h
Procedure, shortened: (§1)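 MTT viability assay on NB4 (acute promyelocytic leukemia), A549 (lung adenocarcinoma), SHSY5Y (neuroblastoma), PC3 (prostate) and MCF7 (breast adenocarcinoma) cells, reported as IC50. Paclitaxel was the positive control. Performed in triplicate.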

PC-3 = assay: Cytotoxicity against human PC3 cells after 3 days by MTT assay; type: functional, cell-based; settings: PC-3, 72 h; procedure, shortened: as §1
A549 = assay: Cytotoxicity against human A549 cells after 3 days by MTT assay; type: functional, cell-based; settings: A549, 72 h; procedure, shortened: as §1
[1] = Cytotoxicity against human SH-SY5Y cells after 3 days by MTT assay; type: functional, cell-based; settings: 72 h; procedure, shortened: as §1
[2] = Therapeutic index, ratio of CC50 for human C8166 cells to EC50 for HIV-1 3B; type: cell-based; settings: read-out: Ratio CC50/EC50
NB-4 = assay: Cytotoxicity against human NB4 cells after 3 days by MTT assay; type: functional, cell-based; settings: NB-4, 72 h; procedure, shortened: as §1
[3] = tested on: Human immunodeficiency virus 1; assay: Antiviral activity against HIV-1 3B infected in human C8166 cells assessed as inhibition of virus-induced cytopathic effect after 3 days by Syncytia Assay; type: functional, organism-based; settings: Human immunodeficiency virus 1, 3B, C8166, 72 h
Procedure, shortened: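 Inhibition of HIV-1-induced cytopathic effect in C8166 cells, expressed as EC50. Azidothymidine (AZT) served as the positive control. Performed in triplicate.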

[4] = Cytotoxicity against human C8166 cells after 3 days by MTT assay; type: cell-based
Procedure, shortened: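 Viability of uninfected C8166 cells was measured by MTT to give CC50, alongside the anti-HIV-1 assay. Performed in triplicate.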

Row | Structure (SMILES) | IC50 (MCF7) | IC50 (PC-3) | IC50 (A549) | IC50 [1] | selectivity ratio [2] | IC50 (NB-4) | EC50 [3] | CC50 at 72 h [4]
1 | COc1c(O)cc2c(c1OC)-c1c(cc3c(c1OC)OCO3)[C@H](OC(=O)C(C)C)[C@H](C)[C@H](C)C2 | > 10 µM | > 10 µM | > 10 µM | > 10 µM | 18.1 | > 10 µM | 8.2 µM | 149 µM
2 | COc1c(OC)c(C(=O)O)c2c(c1OC)-c1c(cc3c(c1OC)OCO3)[C@H](O)[C@H](C)[C@H](C)C2 | 7.4 µM | > 10 µM | 6.8 µM | > 10 µM | 40.3 | > 10 µM | 2.2 µM | 86.7 µM
3 | COc1c(O)c(C(=O)O)c2c(c1OC)-c1c(cc3c(c1OC)OCO3)[C@H](O)[C@H](C)[C@H](C)C2 | > 10 µM | 9.2 µM | 5.9 µM | > 10 µM | 55.3 | > 10 µM | 1.4 µM | 75.2 µM
4 | COc1c2c(cc(CC(C)=O)c1-c1c(CC(C)=O)cc3c(c1OC)OCO3)OCO2 | > 10 µM | > 10 µM | > 6.5 µM | 8.2 µM | 14.1 | 7.3 µM | 3.9 µM | 54.5 µM
5 | COc1cc(CC(C)=O)c(-c2c(CC(C)=O)cc(OC)c(OC)c2O)c(O)c1OC | 7.8 µM | 5.1 µM | 8.6 µM | 3.3 µM | 9.2 | 2.9 µM | 4.2 µM | 38.8 µM
6 | COc1cc2c(c(OC)c1OC)-c1c(cc(OC)c(OC)c1OC)[C@H](OCC(C)C)[C@@H](C)[C@@H](C)C2 | > 10 µM | > 10 µM | > 10 µM | > 10 µM | > 33.7 | > 10 µM | 5.9 µM | > 200 µM
7 | COc1cc2c(c(OC)c1OC)-c1c(cc(O)c(OC)c1OC)[C@H](OCC(C)C)[C@@H](C)[C@@H](C)C2 | > 10 µM | > 10 µM | > 10 µM | > 10 µM | > 58 | > 10 µM | 3.5 µM | > 200 µM
8 | COc1cc2c(c(OC)c1OC)-c1c(cc(O)c(OC)c1OC)C[C@H](C)[C@@](C)(O)C2 | – | – | – | – | 15.1 | – | 8.2 µM | 124 µM
9 | C/C=C(/C)C(=O)O[C@H]1c2cc(OC)c(OC)c(OC)c2-c2c(cc(OC)c(OC)c2OC)C[C@H](C)[C@]1(C)O | > 10 µM | > 10 µM | > 10 µM | 7.8 µM | 7.4 | > 10 µM | 11.5 µM | 84.7 µM
10 | COc1cc2c(c(O)c1OC)-c1c(cc(OC)c(OC)c1OC)[C@H](OC(=O)c1ccccc1)[C@@H](C)[C@@](C)(O)[C@H]2OC(C)=O | 9.7 µM | > 10 µM | > 10 µM | > 10 µM | 17.8 | 7.4 µM | 8.3 µM | 147 µM
11 | COc1cc2c(c(OC)c1OC)-c1c3cc4c(c1OC[C@@H](C)[C@@](C)(O)C(=O)O[C@@H]2[C@@](C)(O)[C@@H](C)C3)OCO4 | – | – | – | – | 18.9 | – | 9.8 µM | 186 µM
12 | COc1cc2c(c(O)c1OC)-c1c(cc3c(c1OC)OCO3)C[C@H](C)[C@H](C)C2 (racemic) | > 10 µM | > 10 µM | > 10 µM | > 10 µM | – | > 10 µM | – | –
13 | COc1cc2c(c(OC)c1OC)-c1c(cc3c(c1OC)OCO3)[C@H](OC(=O)C=C(C)C)[C@@](C)(O)[C@@H](C)C2 [GOMISIN F] | > 10 µM | > 10 µM | > 10 µM | > 10 µM | 7.5 | > 10 µM | 8.3 µM | 61.9 µM
14 | C/C=C(/C)C(=O)O[C@H]1c2cc(OC)c(OC)c(OC)c2-c2c(cc3c(c2OC)OCO3)[C@H](OC(C)=O)[C@H](C)[C@@H]1C [INTERIOTHERIN C] | > 10 µM | > 10 µM | > 10 µM | > 10 µM | – | > 10 µM | – | –
15 | COc1cc2c(c(OC)c1OC)-c1c(cc3c(c1OC)OCO3)[C@H](O)[C@H](C)[C@H](C)C2 [ISOGOMISIN O] | > 10 µM | > 10 µM | > 10 µM | > 10 µM | – | > 10 µM | – | –
16 | COc1c(O)cc2c(c1OC)-c1c(cc(O)c(OC)c1OC)[C@H](OCc1ccccc1)[C@@H](C)[C@@H](C)C2 [MARLIGNAN G] | > 10 µM | 9.5 µM | 8.6 µM | > 10 µM | – | > 10 µM | – | –
17 | CC(=O)O[C@H]1C(=O)[C@@]2(C)[C@H]([C@H](OC(=O)c3ccccc3)[C@]3(O)C[C@H](OC(=O)[C@H](O)[C@@H](NC(=O)c4ccccc4)c4ccccc4)C(C)=C1C3(C)C)[C@]1(OC(C)=O)CO[C@@H]1C[C@@H]2O [PACLITAXEL] | – | – | 0.02 µM | 0.2 µM | – | 0.03 µM | – | –
18 | COc1cc2c(c(OC)c1OC)-c1c(cc3c(c1OC)OCO3)C[C@H](C)[C@H](C)[C@H]2OC(C)=O [RUBSCHISANTHERIN] | > 10 µM | > 10 µM | > 10 µM | > 10 µM | 18.2 | > 10 µM | 4.7 µM | 85.2 µM
19 | COc1cc(CO)c(-c2c(C[C@H](C)C(C)=O)cc3c(c2OC)OCO3)c(OC)c1OC [SCHISPHENONE] | > 10 µM | 8.9 µM | > 10 µM | > 10 µM | 12.3 | > 10 µM | 12.7 µM | 156 µM
20 | Cc1cn([C@H]2C[C@H](N=[N+]=[N-])[C@@H](CO)O2)c(=O)[nH]c1=O [ZIDOVUDINE] | – | – | – | – | – | – | 0.034 µM | > 200 µM
